Reference: ChEMBL document CHEMBL2385035 (J Med Chem, 2013)

Legend:
[1] = Apparent permeability in MDCK cells expressing MDR1 at 3 uM after 60 mins by LC-MS/MS analysis; type: ADME, cell-based, Canis lupus familiaris; details: dog
[2] = molecular target: T1, Ileal sodium/bile acid cotransporter (Homo sapiens, UniProt Q12908); assay: Inhibition of human ASBT expressed in HEK293 cells assessed as inhibition of [3H]-taurocholate uptake after 90 mins by scintillation counting analysis; type: cell-based
T1 sequence (Q12908 whole entry): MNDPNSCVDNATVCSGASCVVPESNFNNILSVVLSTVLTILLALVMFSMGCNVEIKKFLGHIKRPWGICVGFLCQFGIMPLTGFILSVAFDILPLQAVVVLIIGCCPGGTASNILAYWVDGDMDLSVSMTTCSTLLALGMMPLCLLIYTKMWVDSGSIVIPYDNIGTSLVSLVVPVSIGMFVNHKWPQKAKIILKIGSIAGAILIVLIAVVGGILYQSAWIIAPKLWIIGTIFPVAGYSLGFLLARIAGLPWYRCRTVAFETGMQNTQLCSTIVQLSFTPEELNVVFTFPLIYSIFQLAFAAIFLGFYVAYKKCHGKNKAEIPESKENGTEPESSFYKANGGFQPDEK

[3] = Cmax in Sprague-Dawley rat portal vein blood at 10 mg/kg, po; type: ADME, organism-based; set-up: dose 10 mg/kg, route oral
In short: (§1)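 Fed male SD rats given a single oral gavage dose of 10 mg/kg. Maximum parent drug concentration measured in portal vein blood and in systemic blood.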

[4] = Cmax in Sprague-Dawley rat systemic blood at 10 mg/kg, po; type: ADME, organism-based; set-up: dose 10 mg/kg, route oral; in short: as §1
[5] = Half life in Sprague-Dawley rat intestine at 10 mg/kg, po; type: ADME, organism-based; set-up: dose 10 mg/kg, route oral
Mus musculus [6] = assay: In vivo inhibition of ASBT in C57BL/6J mouse assessed as increase in fecal bile acid excretion measured for 24 hrs; type: functional; details: Feces
[7] = molecular target: T2, Ileal sodium/bile acid cotransporter (Rattus norvegicus, UniProt Q62633); assay: Inhibition of rat ASBT expressed in HEK293 cells assessed as inhibition of [3H]-taurocholate uptake after 90 mins by scintillation counting analysis; type: cell-based
T2 sequence (Q62633 whole entry): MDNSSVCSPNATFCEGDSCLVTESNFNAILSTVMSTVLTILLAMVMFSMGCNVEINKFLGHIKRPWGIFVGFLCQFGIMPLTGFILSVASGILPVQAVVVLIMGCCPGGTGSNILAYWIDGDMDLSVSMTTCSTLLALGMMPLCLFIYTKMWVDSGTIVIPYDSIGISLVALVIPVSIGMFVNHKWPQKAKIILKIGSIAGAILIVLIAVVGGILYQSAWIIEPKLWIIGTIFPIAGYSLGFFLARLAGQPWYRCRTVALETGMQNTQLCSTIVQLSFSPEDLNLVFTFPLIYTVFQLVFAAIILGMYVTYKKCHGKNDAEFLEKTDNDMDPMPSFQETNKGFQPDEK

[8] = molecular target: T3, Ileal sodium/bile acid cotransporter (Mus musculus, UniProt P70172); assay: Inhibition of mouse ASBT expressed in HEK293 cells assessed as inhibition of [3H]-taurocholate uptake after 90 mins by scintillation counting analysis; type: cell-based
T3 sequence (P70172 whole entry): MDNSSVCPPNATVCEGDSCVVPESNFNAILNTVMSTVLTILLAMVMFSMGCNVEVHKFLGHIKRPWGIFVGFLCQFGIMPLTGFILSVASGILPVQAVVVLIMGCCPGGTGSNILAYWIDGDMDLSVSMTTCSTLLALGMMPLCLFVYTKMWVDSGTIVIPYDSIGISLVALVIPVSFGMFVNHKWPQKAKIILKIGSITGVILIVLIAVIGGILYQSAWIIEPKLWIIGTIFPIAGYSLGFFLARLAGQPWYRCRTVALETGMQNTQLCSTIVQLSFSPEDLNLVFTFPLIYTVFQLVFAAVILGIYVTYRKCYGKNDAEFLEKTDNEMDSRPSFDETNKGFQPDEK

[9] = Drug recovery in Sprague-Dawley rat feces at 10 mg/kg, po; type: ADME, organism-based; set-up: dose 10 mg/kg, route oral; details: read-out: Drug recovery
Mus musculus [10] = assay: In vivo inhibition of ASBT in C57BL/6J mouse assessed as increase in fecal bile acid excretion measured for 24 hrs relative to 264W94; type: functional, Feces; set-up: concentration or dose not given beside the values

SMILES | Papp at 1 h, 3 µM [1] [×10⁻⁶ cm/s] | IC50 [2] [nM] | Cmax [3] [ng/mL] | Cmax [4] [ng/mL] | further results
CCCC[C@]1(CC)CS(=O)(=O)c2cc(OCCCP(=O)(O)O)c(OC)cc2[C@@H](c2ccccc2)N1 | 1 | 133 | 260 | 7 | –
CCCC[C@]1(CC)CS(=O)(=O)c2cc(CCCS(=O)(=O)O)c(OC)cc2[C@@H](c2ccccc2)N1 | 0.7 | – | – | – | –
CCCC[C@]1(CC)CS(=O)(=O)c2cc(CN(CP(=O)(O)O)CP(=O)(O)O)c(OC)cc2[C@@H](c2ccccc2)N1 | – | > 3000 | – | – | –
CCCC[C@]1(CC)CS(=O)(=O)c2cc(OCCCS(=O)(=O)O)c(OC)cc2[C@@H](c2ccccc2)N1 | 0.8 | 50 | 289 | 1 | –
CCCC[C@]1(CC)CS(=O)(=O)c2cc(C(CC(=O)O)CC(=O)O)c(OC)cc2[C@@H](c2ccccc2)N1 | 0.5 | > 3000 | 333 | 19 | –
CCCC[C@]1(CC)CS(=O)(=O)c2cc(OCCP(=O)(O)O)c(OC)cc2[C@@H](c2ccccc2)N1 | 0.8 | 44 | 82 | 16 | –
CCCC[C@]1(CC)CS(=O)(=O)c2cc(CN3CCC[C@H]3C(=O)O)c(OC)cc2[C@@H](c2ccccc2)N1 | – | > 3000 | – | – | –
CCCC[C@]1(CC)CS(=O)(=O)c2cc(OCCS(=O)(=O)O)c(OC)cc2[C@@H](c2ccccc2)N1 | 1.2 | 4 | 220 | 7 | –

Now from value to compound, other results behind:

Papp at 1 h, 3 µM [1] [×10⁻⁶ cm/s] | IC50 [2] [nM] | Cmax [3] [ng/mL] | Cmax [4] [ng/mL] | SMILES | further results
34.2 | – | – | – | CCCC[C@]1(CC)CS(=O)(=O)c2cc(CCCC(=O)O)c(OC)cc2[C@@H](c2ccccc2)N1 | –
0.4 | 245 | 56 | 43 | CCCC[C@]1(CC)CS(=O)(=O)c2cc(CN(CC(=O)O)CC(=O)O)c(OC)cc2[C@@H](c2ccccc2)N1 | –
1.2 | – | – | – | CCCC[C@]1(CC)CS(=O)(=O)c2cc(CCC(=O)NCC(=O)O)c(OC)cc2[C@@H](c2ccccc2)N1 | –
0.7 | – | – | – | CCCC[C@]1(CC)CS(=O)(=O)c2cc(CCC(=O)NCS(=O)(=O)O)c(OC)cc2[C@@H](c2ccccc2)N1 | –
1 | 34 | 1460 | 26 | CCCC[C@]1(CC)CS(=O)(=O)c2cc(OCC(=O)O)c(OC)cc2[C@@H](c2ccccc2)N1 | –
0.7 | – | – | – | CCCC[C@]1(CC)CS(=O)(=O)c2cc(CCCP(=O)(O)O)c(OC)cc2[C@@H](c2ccccc2)N1 | –
– | – | 87 | – | CCCC[C@]1(CC)CS(=O)(=O)c2cc(CNC(=O)C(=O)O)c(OC)cc2[C@@H](c2ccccc2)N1 | –
1 | – | 7 | – | CCCC[C@]1(CC)CS(=O)(=O)c2cc(CNCCS(=O)(=O)O)c(OC)cc2[C@@H](c2ccccc2)N1 | half-life [5]: > 12 h; ED50 (Mus musculus [6]): 2.7 mg/kg; IC50 [7]: 2.3 nM; IC50 [8]: 0.9 nM; dose excreted [9]: 100%; Efficacy (Mus musculus [10]): 73%
0.7 | – | 92 | 4 | CCCC[C@]1(CC)CS(=O)(=O)c2cc(C(=O)NCS(=O)(=O)O)c(OC)cc2[C@@H](c2ccccc2)N1 | –
0.9 | – | 170 | 3 | CCCC[C@]1(CC)CS(=O)(=O)c2cc(CS(=O)(=O)O)c(OC)cc2[C@@H](c2ccccc2)N1 | –
